B1: Drosophila GST-EB1 (natural protein)
chain: MAVNVYSTNVTSENLSRHDMLAWVNDCLQSQFSKIEELCTGAAYCQFMDMLFPNSVPVKRVKFRTNLEHEYIQNFKILQAGFKKMSVDKIIPIDKLVKGRFQDNFEFLQWFKKFFDANYDGRDYDASAVREGAPMGFGSGAVKSLPGTAASGVSSSYRRGPSATTRPAMTSAVKPISKVLPRTNNAAPASRINACANSTGTVKKNDVSNSVNNQQIEEMSNQVMDMRINLEGLEKERDFYFSKLRDIEILCQEADDAEAHPIIQKILDILYATEDGFAPPDDAPPEDEEY
B2: NOD485: NOD truncation (1–485) that encompasses the motor domain and the noncanonical neck extension region (protein, UniProt P18105 1-485, looked up, fragment)
chain: MEGAKLSAVRIAVREAPYRQFLGRREPSVVQFPPWSDGKSLIVDQNEFHFDHAFPATISQDEMYQALILPLVDKLLEGFQCTALAYGQTGTGKSYSMGMTPPGEILPEHLGILPRALGDIFERVTARQENNKDAIQVYASFIEIYNEKPFDLLGSTPHMPMVAARCQRCTCLPLHSQADLHHILELGTRNRRVRPTNMNSNSSRSHAIVTIHVKSKTHHSRMNIVDLAGSEGVRRTGHEGVARQEGVNINLGLLSINKVVMSMAAGHTVIPYRDSVLTTVLQASLTAQSYLTFLACISPHQCDLSETLSTLRFGTSAKKLRLNPMQVARQKQSLAARTTHVFRQALCTSTAIKSNAANHNSIVVPKSKYSTTKPLSAVLHRTRSELGMTPKAKKRARELLELEETTLELSSIHIQDSSLSLLGFHSDSDKDRHLMPPPTGQEPRQASSQNSTLMGIVEETEPKESSKVQQSMVAPTVPTTVRCQL

Legend:
[1] = molecular target: FITC-labeled NOD "PT" motif-1 peptide (Drosophila melanogaster); test: MST
[2] = system: MTs in Drosophila S2 cells; test: Plus end-directed motility on MTs in cells; format: cell-based; conditions: TIRF microscopy, interphase S2 cells
Outline: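 Live TIRF imaged mCherry-tagged constructs on cortical MTs of interphase S2 cells. Cells were plated on concanavalin A-coated glass after 16–18 h CuSO4 induction at 500 µM (high) or 25 µM (low). Frames were taken every 1 s (single colour) or 2 s (dual colour, with GFP-α-tubulin). Velocities came from manually tracking motile puncta, with kymographs for direction.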

[3] = system: MTs in Drosophila S2 cells; test: MT association / localization in Drosophila S2 cells by live cell imaging; format: cell-based; conditions: fixation with paraformaldehyde and permeabilization with detergent
Outline: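 Drosophila S2 cells were grown in Schneider's medium with 10% heat-inactivated FBS at 25°C. Lines stably expressing C-terminally mCherry-tagged NOD truncations from a copper-inducible pMT vector were selected with blasticidin and/or hygromycin. Expression was induced with 500 µM or 25 µM CuSO4 for 16–18 h. Cells were imaged live on concanavalin A-coated glass and MT association scored as weak or strong. Retention was also checked after paraformaldehyde fixation and detergent permeabilization.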

Molecule	Kd [1] [nM]	motility on MTs in cells (in words) [2]	MT localization upon fixation (in words) [3]
B1	725	–	–
B2	–	motility was not obvious	significantly reduced upon fixation

Reference: paper PMC6122986 (The Journal of Cell Biology, 2018)
